# Measurements published in ChEMBL document CHEMBL1132437, “Synthesis and antimicrobial activity of 4H-4-oxoquinolizine derivatives: consequences of structural modification at the C-8 position” (1999).
# Columns and labels:
# Type in all cases: functional
# [1] = tested on: Staphylococcus aureus; assay: In vitro antibacterial activity against gram-positive Staphylococcus aureus NCTC 10649M
# Summary of the method: (§1)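 Agar dilution MIC determination following the National Committee for Clinical Laboratory Standards recommendations.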
# [2] = tested on: Burkholderia cepacia; assay: In vitro antibacterial activity against gram negative Pseudomonas cepacia 2961; conditions: Burkholderia cepacia; read-out: MIC; summary of the method: as §1
# [3] = tested on: Enterococcus faecium; assay: In vitro antibacterial activity against gram-positive Enterococcus faecium ATCC 8043; conditions: Enterococcus faecium, ATCC 8043; read-out: MIC; summary of the method: as §1
# [4] = tested on: Staphylococcus aureus; assay: In vitro antibacterial activity against gram-positive Staphylococcus aureus 1775; summary of the method: as §1
# [5] = tested on: Escherichia coli; assay: In vitro antibacterial activity against gram negative Escherichia coli KNK 437; summary of the method: as §1
# [6] = tested on: Streptococcus pneumoniae; assay: In vivo efficacy against Streptococcus pneumoniae ATCC 6303 in mouse protection test after s.c. administration.; conditions: Streptococcus pneumoniae, sc; read-out: ED50
# Summary of the method: (§2)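 Mouse protection model: mice infected intravenously with 100-fold LD50 of the organism. Compound given by subcutaneous injection or oral gavage at 1 and 5 h after infection, over a dose range. Deaths tracked for 7 days post-inoculation. ED50 is the dose giving 50% survival of treated mice over the trial.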
# [7] = tested on: Pseudomonas aeruginosa; assay: In vitro antibacterial activity against gram negative P. aeruginosa DPHP 5263; summary of the method: as §1
# [8] = tested on: Pseudomonas aeruginosa; assay: In vitro antibacterial activity against Gram-negative Pseudomonas aeruginosa 5007; conditions: Pseudomonas aeruginosa; read-out: MIC; summary of the method: as §1
# [9] = tested on: Staphylococcus aureus; assay: In vivo efficacy against Staphylococcus aureus NCTC 10649M in mouse; conditions: Staphylococcus aureus; read-out: ED50; summary of the method: as §2
# [10] = tested on: Streptococcus pyogenes; assay: In vitro antibacterial activity against gram positive Streptococcus pyogenes 930; summary of the method: as §1
# [11] = tested on: Pseudomonas aeruginosa; assay: In vivo efficacy against Pseudomonas aeruginosa 5007 in mouse protection test after subcutaneous administration; conditions: Pseudomonas aeruginosa, sc; read-out: ED50; summary of the method: as §2
# [12] = tested on: Escherichia coli; assay: In vivo efficacy against Escherichia coli JUHL in mouse protection test after subcutaneous administration; conditions: Escherichia coli, sc; read-out: ED50; summary of the method: as §2
# [13] = tested on: Escherichia coli; assay: In vivo efficacy against Escherichia coli JUHL in mouse protection test after p.o. administration.; conditions: Escherichia coli, po; read-out: ED50; summary of the method: as §2
# [14] = tested on: Staphylococcus aureus; assay: In vivo efficacy against Staphylococcus aureus NCTC 10649M in mouse protection test after p.o. administration.; conditions: Staphylococcus aureus, po; read-out: ED50; summary of the method: as §2
# [15] = tested on: Pseudomonas aeruginosa; assay: In vivo efficacy against Pseudomonas aeruginosa 5007 in mouse protection test after administration by oral gavage; conditions: Pseudomonas aeruginosa, po; read-out: ED50; summary of the method: as §2
# [16] = Staphylococcus aureus, NCTC 10649, read-out: MIC
# [17] = Staphylococcus aureus, read-out: MIC
# [18] = Escherichia coli, read-out: MIC
# [19] = Pseudomonas aeruginosa, DPHP 5263, read-out: MIC
# [20] = Streptococcus pyogenes, read-out: MIC
Structure (SMILES),"MIC [1, 16] [µg/mL]",MIC [2] [µg/mL],MIC [3] [µg/mL],"MIC [4, 17] [µg/mL]","MIC [5, 18] [µg/mL]","MIC [7, 19] [µg/mL]",MIC [8] [µg/mL],"MIC [10, 20] [µg/mL]",MIC [7] [µg/mL],MIC [4] [µg/mL],MIC [10] [µg/mL],MIC [5] [µg/mL],MIC [1] [µg/mL],ED50 [6] [mg/kg],ED50 [9] [mg/kg],ED50 [11] [mg/kg],ED50 [12] [mg/kg],ED50 [13] [mg/kg],ED50 [14] [mg/kg],ED50 [15] [mg/kg]
Cc1c(N2CC[C@@H]3CNC[C@@H]32)c(F)cn2c(=O)c(C(=O)O)cc(C3CC3)c12,0.05,3.1,0.1,6.2,0.2,,,,,,,,,,,,,,,
Cc1c(N2CCC[C@@H](NC3CC3)C2)c(F)cn2c(=O)c(C(=O)O)cc(C3CC3)c12,0.01,6.2,0.05,3.1,0.1,25,0.78,0.02,,,,,,> 16,1.8,> 32,,,,
Cc1c(N2CCCCC2)c(F)cn2c(=O)c(C(=O)O)cc(C3CC3)c12,0.05,3.1,0.39,0.78,3.1,> 100,3.1,0.2,,,,,,,,,,,,
Cc1c(N2CC[C@@H](C)[C@@H](N)C2)c(F)cn2c(=O)c(C(=O)O)cc(C3CC3)c12,0.1,6.2,0.39,3.1,0.78,12.5,1.56,0.39,,,,,,,,,,,,
Cc1c(N2C[C@@H]3CCCC[C@]3(CN)C2)c(F)cn2c(=O)c(C(=O)O)cc(C3CC3)c12,0.002,3.1,0.02,0.2,1.56,50,3.1,0.02,,,,,,,1.8,> 32,> 5,> 20,17.7,> 50
Cc1c(N2CCC(N(C)C3CC3)C2)c(F)cn2c(=O)c(C(=O)O)cc(C3CC3)c12 (stereo unspecified),0.05,3.1,0.2,1.56,0.39,100,0.78,0.2,,,,,,,,,,,,
Cc1c(N2CCCO2)c(F)cn2c(=O)c(C(=O)O)cc(C3CC3)c12,0.78,6.2,3.1,> 100,6.2,> 100,6.2,6.2,,,,,,,> 12,,> 5,,,

# Compounds with a lower MIC [2], results first:
"MIC [1, 16] [µg/mL]",MIC [2] [µg/mL],MIC [3] [µg/mL],"MIC [4, 17] [µg/mL]","MIC [5, 18] [µg/mL]","MIC [7, 19] [µg/mL]",MIC [8] [µg/mL],"MIC [10, 20] [µg/mL]",MIC [7] [µg/mL],MIC [4] [µg/mL],MIC [10] [µg/mL],MIC [5] [µg/mL],MIC [1] [µg/mL],Structure (SMILES),ED50 [6] [mg/kg],ED50 [9] [mg/kg],ED50 [11] [mg/kg],ED50 [12] [mg/kg],ED50 [13] [mg/kg],ED50 [14] [mg/kg],ED50 [15] [mg/kg]
0.02,1.56,0.1,1.56,0.05,,0.2,0.05,,,,,,CN[C@H]1CCN(c2c(F)cn3c(=O)c(C(=O)O)cc(C4CC4)c3c2C)C1,,,,,,,
0.02,1.56,0.39,3.1,3.1,> 100,3.1,0.39,,,,,,Cc1c(N2CCCN2C)c(F)cn2c(=O)c(C(=O)O)cc(C3CC3)c12,,,,,,,
0.01,0.78,0.1,,,,0.2,,3.1,0.39,0.02,0.05,,CN[C@@H]1CN(c2c(F)cn3c(=O)c(C(=O)O)cc(C4CC4)c3c2C)C[C@H]1C (stereo in doubt),,,,,,,
,0.78,0.1,0.39,0.2,12.5,0.39,,,,0.1,,0.02,Cc1c(N2C[C@@H](N)[C@@H](C3CC3)C2)c(F)cn2c(=O)c(C(=O)O)cc(C3CC3)c12 (stereo in doubt; 3s),,1.5,,3.7,6.6,3.4,
0.02,1.56,0.1,0.78,0.2,12.5,0.39,0.1,,,,,,Cc1c(N2C[C@H](N)[C@H](C3CC3)C2)c(F)cn2c(=O)c(C(=O)O)cc(C3CC3)c12,,,,,,,
,0.78,0.1,0.78,0.1,6.2,0.78,0.05,,,,,0.01,Cc1c(N2C[C@@H](N)[C@H](C3CC3)C2)c(F)cn2c(=O)c(C(=O)O)cc(C3CC3)c12 (stereo in doubt; 3t),,,,,,,
0.05,1.56,0.2,1.56,0.78,25,1.56,0.2,,,,,,Cc1c(N2C[C@@H]3CCCC[C@]3(N)C2)c(F)cn2c(=O)c(C(=O)O)cc(C3CC3)c12,,,,,,,
0.05,0.78,0.2,0.78,0.1,3.1,0.39,0.1,,,,,,Cc1c(N2C[C@H](C)[C@@H](N)C2)c(F)cn2c(=O)c(C(=O)O)cc(C3CC3)c12,,,,,,,
